This note sets out measurements from PMC5558211 (Journal of medicinal chemistry, 2017).

Entries after “also recorded” stand apart in the source; their conditions may differ.

One data set deals with 5FW-Brd4(1) (Homo sapiens, UniProt O60885). The data set can be described thus: PrOF NMR titration. It counts as binding. An outline of the steps: (§1)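 19F NMR at 500 MHz with cryoprobe, 40–50 μM 5FW-labelled bromodomain in 50 mM Tris, 100 mM NaCl, pH 7.4, 5% D2O (BrdT samples also 3 mM DTT). Used 90° flip angle, 0.7 s relaxation delay, 0.1 s acquisition and 500 transients, referenced to TFA at −76.55 ppm. Ligand was titrated from concentrated DMSO stocks, keeping DMSO below 1%. Kd came from a one-site fit accounting for ligand depletion.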

Another data set has as its system c-Myc. Kind of data set: Western blot of c-Myc levels. It counts as cell-based. Particulars: MM1.S cells, 6 h. An outline of the steps: (§2)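 MM1.S cells were grown in RPMI-1640 with 10% FBS at 37 °C, 5% CO2, seeded at 1 × 10^6 per well and exposed to increasing inhibitor concentrations for 6 h. Cells were pelleted (300 g, 5 min) and lysed at 4 °C with protease/phosphatase inhibitors plus 5 mM EDTA. Protein was quantified, run on 10 or 12.5% SDS-PAGE, transferred and probed with c-MYC or p21Cip1 antibodies, with chemiluminescent detection.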
For orientation: Immunoblotting shows a protein as a band on a membrane.

The test system of the next data set is p21Cip1. The data set can be described thus: Western blot of p21Cip1 levels. It counts as cell-based. Conditions: MM1.S cells, 6 h. The method in brief:
as §2

For data set [1], the target named is T1, Brd4(1) (Homo sapiens, UniProt O60885). Kind of data set: AlphaScreen competition against biotinylated compound 2. It counts as binding. Particulars: for Hill slope: alpha-screen competition. Background: Alpha assays give light when donor and acceptor beads are brought close together.
Another data set concerns the target 5FW-BrdT(1) (Homo sapiens, UniProt Q58F21). Kind of data set: PrOF NMR titration. It counts as binding. The method in brief:
as §1

In the next data set the target is 5FW-BPTF (Homo sapiens, UniProt Q12830). Kind of data set: PrOF NMR titration. It counts as binding. Conditions: non-BET bromodomain BPTF.
The test system of a further data set is MM1.S cells. The data set can be described thus: Cell viability. It counts as cell-based.
A short description of data set [2]: Stability of DMSO solution over freeze-thaw cycles by ESI-MS. It counts as physicochemical. Conditions: DMSO solution at −20 °C, several freeze-thaw cycles.
The target of the next data set is BrdT(1) (Homo sapiens, UniProt Q58F21). Kind of data set: Fluorescence anisotropy competition assay with BI-BODIPY tracer. It counts as binding. (In general: Polarisation of emitted light reports the rotation of a fluorescent probe.)
Data set [3] deals with T1, Brd4(1). Described as above. It counts as binding.

Turning to `CCn1c(N)cc(=O)[nH]c1=O` [6-amino-1-ethyluracil, reference compound], the ligand efficiency on 5FW-Brd4(1) (from PrOF NMR Kd) was 0.39 kcal/mol/non-hydrogen atom.

On to `Cc1sc2c(c1C)C(c1ccc(Cl)cc1)=N[C@@H](CC(=O)OC(C)(C)C)c1nnc(C)n1-2` [Compound 2, (+)-JQ1, reference compound], for which the “effect on c-Myc levels” value in the data set on c-Myc was “dose-dependent reduction of c-Myc levels”. Besides, the “effect on p21Cip1 levels” value with p21Cip1 is “upregulation of p21Cip1 levels”.

For orientation: Hill slope means a measure of the steepness of the concentration-response curve. Regarding `CCn1c2c(c(=O)[nH]c1=O)C(c1ccc(C)cc1)C1=C(COC1=O)N2` (stereo not drawn) [Compound 3, 1-Ethyl-5-(p-tolyl)-5,9-dihydrofuro[3′,4′:5,6]pyrido[2,3-d]pyrimidine-2,4,6(1H,3H,8H)-trione], the Hill slope at Brd4(1) [1] is −1. Also, the “binding behaviour by PrOF NMR” value at 5FW-Brd4(1) and on 5FW-BrdT(1) was “slow to intermediate exchange” each time. Also, the “effect of serum on binding by PrOF NMR” value at 5FW-Brd4(1) (presence of serum) was “did not interfere with the binding”. Besides, the “binding by PrOF NMR” value at 5FW-BPTF was “does not bind; also recorded: no binding was detected”. Besides, the growth inhibition activity entry in the data set with MM1.S cells is “lacked growth inhibition activity”. For the same compound, in the data set with c-Myc, the “effect on c-Myc levels” value is listed as “ineffective in altering c-Myc or p21Cip1 levels”. Besides, the “effect on p21Cip1 levels” value with p21Cip1 is recorded as “ineffective in altering c-Myc or p21Cip1 levels”. Also, the “stability of dihydropyridine moiety” value in [2] is “remains stable”.

On to `Cc1ccc(C2C3=C(COC3=O)Nc3c2c(=O)n(C)c(=O)n3C)cc1` (stereo not drawn) [Compound 3e, 1,3-Dimethyl-5-(p-tolyl)-5,9-dihydrofuro[3′,4′:5,6]pyrido[2,3-d]pyrimidine-2,4,6(1H,3H,8H)-trione], for which the “binding by fluorescence anisotropy” value at BrdT(1) is “inactive”.

With `COc1ccc(C2C3=C(COC3=O)Nc3c2c(=O)n(C)c(=O)n3C)cc1` (stereo not drawn) [Compound 3f, 5-(4-Methoxyphenyl)-1,3-dimethyl-5,9-dihydrofuro[3′,4′:5,6]pyrido[2,3-d]pyrimidine-2,4,6(1H,3H,8H)-trione], on BrdT(1), the “binding by fluorescence anisotropy” value was “inactive”.

A word on the IC50: it is the concentration that inhibits the measured activity by half. High values mean weaker potency in that assay, low ones greater potency in that assay. Consider `Cc1ccc(C2C3=C(COC3=O)Nc3c2c(=O)[nH]c(=O)n3CC(F)(F)F)cc1` (stereo not drawn) [Compound 3j, 5-(p-Tolyl)-1-(2,2,2-trifluoroethyl)-5,9-dihydrofuro[3′,4′:5,6]pyrido[2,3-d]pyrimidine-2,4,6(1H,3H,8H)-trione], for which, at Brd4(1) [1], the IC50 was 4.6 µM and the Hill slope was −1.6. Moreover, the “binding behaviour by PrOF NMR” value on 5FW-Brd4(1) is on record as “slow to intermediate exchange”. Further, the growth inhibition activity entry in the data set on MM1.S cells was “lacked growth inhibition activity”. Besides, the “effect on c-Myc levels” value with c-Myc is on record as “ineffective in altering c-Myc or p21Cip1 levels”. Besides, the “effect on p21Cip1 levels” value in the data set on p21Cip1 is “ineffective in altering c-Myc or p21Cip1 levels”.

As for `CCn1c2c(c(=O)n(C)c1=O)C(c1ccc(C)cc1)C1=C(COC1=O)N2` (stereo not drawn) [Compound 3m, 1-Ethyl-3-methyl-5-(p-tolyl)-5,9-dihydrofuro[3′,4′:5,6]pyrido[2,3-d]pyrimidine-2,4,6(1H,3H,8H)-trione], the “binding by fluorescence anisotropy” value at BrdT(1) is “inactive”.

With `CCn1c(=O)[nH]c(=O)c2c(-c3ccc(C)cc3)c3c(nc21)COC3=O` [Compound 3n, 1-Ethyl-5-(p-tolyl)furo[3′,4′:5,6]pyrido[2,3-d]pyrimidine-2,4,6(1H,3H,8H)-trione], the “binding by fluorescence anisotropy” value on BrdT(1) and at Brd4(1) [3] was “no binding was observed” throughout.

Consider `CCn1c2c(c(=O)[nH]c1=O)C(c1ccc(C)cc1)C1=C(CN(Cc3ccccc3)C1=O)N2` (stereo not drawn) [Compound 3p, 7-Benzyl-1-ethyl-5-(p-tolyl)-5,7,8,9-tetrahydro-1H-pyrrolo[3',4':5,6]pyrido[2,3-d]pyrimidine-2,4,6(3H)-trione], for which the “effect on c-Myc levels” value in the data set on c-Myc is given as “decreasing c-Myc expression levels”. The “effect on p21Cip1 levels” value with p21Cip1 is “concomitant increase in p21Cip1”.

With `CCn1c2c(c(=O)[nH]c1=O)C(c1ccc(C)cc1)C1=C(CN(CCc3ccccc3)C1=O)N2` (stereo not drawn) [Compound 3q, 1-Ethyl-7-phenethyl-5-(p-tolyl)-5,7,8,9-tetrahydro-1H-pyrrolo[3',4':5,6]pyrido[2,3-d]pyrimidine-2,4,6(3H)-trione], the “effect on c-Myc levels” value with c-Myc is “decreasing c-Myc expression levels”. Further, the “effect on p21Cip1 levels” value in the data set with p21Cip1 was “concomitant increase in p21Cip1”.

Regarding `CCn1c2c(c(=O)[nH]c1=O)C(c1ccc(C)cc1)C1=C(CN(CCc3ccc(OC)cc3)C1=O)N2` (stereo not drawn) [Compound 3r, 1-Ethyl-7-(4-methoxyphenethyl)-5-(p-tolyl)-5,7,8,9-tetrahydro-1H-pyrrolo[3',4':5,6]pyrido[2,3-d]pyrimidine-2,4,6(3H)-trione], the “effect on c-Myc levels” value in the data set on c-Myc is “decreasing c-Myc expression levels”. Also, the “effect on p21Cip1 levels” value in the data set with p21Cip1 is reported as “concomitant increase in p21Cip1”.

`CCn1c2c(c(=O)[nH]c1=O)C(c1ccc(C)cc1)C1=C(CN(CCc3ccc(O)cc3)C1=O)N2` (stereo not drawn) [Compound 3s, 1-Ethyl-7-(4-hydroxyphenethyl)-5-(p-tolyl)-5,7,8,9-tetrahydro-1H-pyrrolo[3',4':5,6]pyrido[2,3-d]pyrimidine-2,4,6(3H)-trione]: at 5FW-Brd4(1), the “binding behaviour by PrOF NMR” value was “slow exchange”. Also, in the data set on c-Myc, the “effect on c-Myc levels” value is “decreasing c-Myc expression levels”. Also, in the data set with p21Cip1, the “effect on p21Cip1 levels” value is listed as “concomitant increase in p21Cip1”.

As for `O=C1COC(=O)C1` [tetronic acid, reference compound], the “binding behaviour by PrOF NMR” value at 5FW-Brd4(1) is on record as “No binding was observed”.
